# From ChEMBL document CHEMBL1165950, “Design and synthesis of new potent anticancer pyrazoles with high FLT3 kinase inhibitory selectivity” (Bioorg Med Chem, 2010)
# Key:
# Type in all cases: functional
# HT-29 = assay: Growth inhibition of human HT-29 cells after 48 hrs by sulforhodamine B assay; details: HT-29, 48 h
# Outline: (§1)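 NCI 60-cell screen, five-dose mode. Cells grown in RPMI 1640 with 5% FBS and 2 mM L-glutamine and plated at 5000-40,000 cells/well according to doubling time. After 24 h preincubation, a Tz plate was TCA-fixed. Five concentrations (10-fold or 1/2 log dilutions) were applied for 48 h at 37 °C. SRB staining read at 515 nm. IC50 taken from [(Ti-Tz)/(C-Tz)]×100 = 50.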
# MDA-MB-468 [1] = assay: Cytotoxicity against human MDA-MB-468 cells assessed as cell growth at 10 uM after 48 hrs by sulforhodamine B assay; details: MDA-MB-468, 48 h, read-out: Activity
# MDA-MB-435 [2] = assay: Cytotoxicity against human MDA-MB-435 cells assessed as cell growth at 100 nM after 48 hrs by sulforhodamine B assay; details: MDA-MB-435, 48 h, read-out: Activity
# MDA-MB-468 [3] = assay: Growth inhibition of human MDA-MB-468 cells after 48 hrs by sulforhodamine B assay; details: MDA-MB-468, 48 h; outline: as §1
# T47D = assay: Cytotoxicity against human T47D cells assessed as cell growth at 100 nM after 48 hrs by sulforhodamine B assay; details: read-out: Activity
# NCI-H23 = assay: Cytotoxicity against human NCI-H23 cells assessed as cell growth at 1 uM after 48 hrs by sulforhodamine B assay; details: NCI-H23, 48 h, read-out: Activity
# OVCAR-3 = assay: Cytotoxicity against human OVCAR-3 cells assessed as cell growth at 1 uM after 48 hrs by sulforhodamine B assay; details: OVCAR-3, 48 h, read-out: Activity
# OVCAR-8 = assay: Cytotoxicity against human OVCAR8 cells assessed as cell growth at 0.001 uM after 48 hrs by sulforhodamine B assay; details: OVCAR-8, 48 h, read-out: Activity
# NCI/ADR-RES = assay: Cytotoxicity against human NCI/ADR-RES cells assessed as cell growth at 10 uM after 48 hrs by sulforhodamine B assay; details: read-out: Activity
# TK-10 = assay: Cytotoxicity against human TK10 cells assessed as cell growth at 10 uM after 48 hrs by sulforhodamine B assay; details: TK-10, 48 h, read-out: Activity
# LOX IMVI = assay: Cytotoxicity against human LOXIMVI cells assessed as cell growth at 10 uM after 48 hrs by sulforhodamine B assay; details: read-out: Activity
# NCI-H460 [4] = assay: Cytotoxicity against human NCI-H460 cells assessed as cell growth at 100 nM after 48 hrs by sulforhodamine B assay; details: NCI-H460, 48 h, read-out: Activity
# HCT-116 = assay: Cytotoxicity against human HCT116 cells assessed as cell growth at 1 uM after 48 hrs by sulforhodamine B assay; details: HCT-116, 48 h, read-out: Activity
# 786-0 = assay: Growth inhibition of human 786-0 cells after 48 hrs by sulforhodamine B assay; details: 786-0, 48 h
# Outline: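 NCI five-dose SRB assay in RPMI 1640 with 5% FBS and 2 mM L-glutamine. Cells were preincubated 24 h, then exposed 48 h at 37 °C to five concentrations (10-fold or half-log serial dilutions from DMSO stocks). TCA fixation, SRB staining, and absorbance at 515 nm followed. IC50 was taken where [(Ti−Tz)/(C−Tz)]×100 = 50, with Tz as time-zero cell density.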
# SN12C = assay: Growth inhibition of human SN12C cells after 48 hrs by sulforhodamine B assay; outline: as §1
# UACC-62 = assay: Cytotoxicity against human UACC62 cells assessed as cell growth at 10 uM after 48 hrs by sulforhodamine B assay; details: UACC-62, 48 h, read-out: Activity
# UACC-257 [5] = assay: Cytotoxicity against human UACC257 cells assessed as cell growth at 0.01 uM after 48 hrs by sulforhodamine B assay; details: UACC-257, 48 h, read-out: Activity
# IGROV-1 = assay: Cytotoxicity against human IGROV1 cells assessed as cell growth at 100 nM after 48 hrs by sulforhodamine B assay; details: IGROV-1, 48 h, read-out: Activity
# A549 = assay: Cytotoxicity against human A549 cells assessed as cell growth at 0.01 uM after 48 hrs by sulforhodamine B assay; details: A549, 48 h, read-out: Activity
# Outline: (§2)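 NCI-60 five-dose screen. Cells were grown in RPMI 1640 with 5% FBS and 2 mM L-glutamine, plated at 5000–40,000 cells/well and preincubated for 24 h. Time-zero plates were TCA-fixed. DMSO-solubilized drug was added at five concentrations (10-fold or ½-log serial dilutions) for 48 h at 37 °C, 5% CO2. Cells were TCA-fixed, stained with 0.4% SRB and read at 515 nm. Percent growth used time-zero, control and test absorbances.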
# SK-MEL-2 = assay: Cytotoxicity against human SK-MEL-2 cells assessed as cell growth at 1 uM after 48 hrs by sulforhodamine B assay; details: SK-MEL-2, 48 h, read-out: Activity
# NCI-H460 [6] = assay: Cytotoxicity against human NCI-H460 cells assessed as cell growth at 10 uM; details: read-out: Activity
# Outline: (§3)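 NCI-60 screen: cells grown in RPMI 1640 with 5% FBS and 2 mM L-glutamine, plated at 5000–40,000 cells/well according to doubling time, and preincubated 24 h at 37 °C, 5% CO2. The single 10 µM dose (DMSO stock) was added, then incubated 48 h. Cells were TCA-fixed and stained with 0.4% SRB, read at 515 nm, and growth % calculated against time-zero and control plates.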
# UACC-257 [7] = assay: Growth inhibition of human UACC257 cells after 48 hrs by sulforhodamine B assay; details: UACC-257, 48 h; outline: as §1
# Malme-3M [8] = assay: Cytotoxicity against human MALME-3M cells assessed as cell growth at 1 uM after 48 hrs by sulforhodamine B assay; details: read-out: Activity
# MOLT-4 = assay: Cytotoxicity against human MOLT4 cells assessed as cell growth at 100 nM after 48 hrs by sulforhodamine B assay; details: MOLT-4, 48 h, read-out: Activity
# MDA-MB-435 [9] = assay: Cytotoxicity against human MDA-MB-435 cells assessed as cell growth at 1 uM after 48 hrs by sulforhodamine B assay; details: MDA-MB-435, 48 h, read-out: Activity
# Malme-3M [10] = assay: Cytotoxicity against human MALME-3M cells assessed as cell growth at 10 uM; details: read-out: Activity; outline: as §3
# CCRF-CEM = assay: Cytotoxicity against human CCRF-CEM cells assessed as cell growth at 0.001 uM after 48 hrs by sulforhodamine B assay; details: read-out: Activity; outline: as §2
# SF-295 = assay: Cytotoxicity against human SF295 cells assessed as cell growth at 10 uM; details: read-out: Activity; outline: as §3
# KM12 = assay: Cytotoxicity against human KM12 cells assessed as cell growth at 10 uM after 48 hrs by sulforhodamine B assay; details: KM12, 48 h, read-out: Activity
# [11] = read-out: LC50 (the source's name)
compound,measurement,setting,value
COc1cc(C)cc(-c2c(-c3ccnc(-c4ccc(N(C)C)cc4)c3)cnn2CC#N)c1,GI50,HT-29,0.0377 µM
same,TGI,HT-29,0.211 µM
same,growth at 10 µM,MDA-MB-468 [1],-59%
same,growth at 0.1 µM,MDA-MB-435 [2],-43%
same,GI50,MDA-MB-468 [3],0.0261 µM
same,LC50 (concentration giving 50% net cell kill),MDA-MB-468 [3],1.04 µM
same,TGI,MDA-MB-468 [3],0.0798 µM
same,growth at 0.1 µM,T47D,44%
same,growth at 1 µM,NCI-H23,17%
same,growth at 1 µM,OVCAR-3,3%
same,growth at 0.001 µM,OVCAR-8,101%
same,growth at 10 µM,NCI/ADR-RES,3%
same,growth at 10 µM,TK-10,34%
same,growth at 10 µM,LOX IMVI,10%
same,growth at 0.1 µM,NCI-H460 [4],-43%
same,growth at 1 µM,HCT-116,-33%
same,GI50,786-0,0.0853 µM
same,TGI,786-0,> 100 µM
same,CC50,786-0; [11],> 100 µM
same,GI50,SN12C,0.398 µM
same,LC50,SN12C,> 100 µM
same,TGI,SN12C,> 100 µM
same,growth at 10 µM,UACC-62,16%
same,growth at 0.01 µM,UACC-257 [5],38%
same,growth at 0.1 µM,IGROV-1,2%
same,growth at 0.01 µM,A549,59%
same,growth at 1 µM,SK-MEL-2,11%
same,growth at 10 µM,NCI-H460 [6],-5.33%
same,GI50,UACC-257 [7],0.0359 µM
same,TGI,UACC-257 [7],> 100 µM
same,CC50,UACC-257 [7]; [11],> 100 µM
same,growth at 1 µM,Malme-3M [8],40%
same,growth at 0.1 µM,MOLT-4,9%
same,growth at 1 µM,MDA-MB-435 [9],-29%
same,growth at 10 µM,Malme-3M [10],103%
same,growth at 0.001 µM,CCRF-CEM,95%
same,growth at 10 µM,SF-295,4.06%
same,growth at 10 µM,KM12,-49%
